Screening results as filed in PubChem.
ARNT TACC3 PPI – disruptors of ARNT/TACC3 protein interaction, primary screen, biochemical, AlphaScreen, single concentration; AlphaScreen His-ARNT PAS-B/GST-TACC3 binding, luminescence; TACC3 fragment carries E629A point mutation; inhibition, % at 9.99 µM; actives 0.66% (n = 390,000); AID 623870, 2012;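 active means mean inhibition of replicates at least 50% and at least half of replicates each reaching 50%; inconclusive means half or more replicates reach 50% but mean below 50%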;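 further: 0% = complete ARNT plus TACC3 wells and 100% = ARNT alone without TACC3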
HIF activator – HIF pathway transcriptional activators, primary screen, cell-based, U2OS HRE-luciferase, luminescence. U2OS HRE-luciferase reporter; normalized: DMSO 0%, desferrioxamine 100%. activation, % at 7.5 µM (by protocol). actives 0.32% (n = 300,000);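 active means mean activation of at least 10% of the iron chelator positive control signal, with at least half of replicates also reaching 10%; inconclusive means mean and replicate majority disagree about reaching 10%; inactive means mean and most replicates under 10%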
AI-2 QS modul – Vibrio harveyi AI-2 quorum sensing modulators, primary screen, JMH597 strain, luminescence/OD600 ratio | Vibrio harveyi JMH597 AI-2 luminescence/OD600 ratio, 9 h; stronger effect = lower value; strain lacks LuxN and CqsS sensors; 0 = neutral-control median | activity change, % at 7.5 µM | actives 0.4% (n = 300,000) | AID 2094, 2009; in the data active means activity change below about -75%, passing the limit was not always enough; inconclusive means no clear call, values can overlap the other calls;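 further: luminescence divided by OD600 gain over 9 h not by final OD600 alone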
T cruzi repl – inhibitors of intracellular T. cruzi growth, primary screen, luminescence, NIH3T3 host cells | T. cruzi beta-gal in NIH3T3, 90 h | actives 1.4% (n = 300,000) | inhibition, % (test concentration not listed) | AID 1885, 2009;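 active means mean inhibition across valid replicates above about 55%, limit read from the data; inconclusive means mean below that limit but half or more replicates reach it; inactive means mean below it, under half of replicates reach it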;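 further: signal also drops with host cell toxicity which is not excluded here; 0% = plate median of DMSO wells and 100% = zero luminescence signal; higher percent means less beta-gal luminescence so fewer parasites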
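Incubation – ≥90 h infection period, 3 h prior cell attachment · System – NIH/3T3 fibroblasts plus reporter T. cruzi · Doses – compound pinned at 50 nL/well, DMSO · Read-out basis – percent inhibition of parasite-derived β-gal signal · Signal – luminescent β-galactosidase signal after 60 min lysis · Also added – 5000 T. cruzi trypomastigotes/well · Medium – Low-serum DMEM with 2% FBS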
JMH597 growth – Vibrio harveyi growth inhibition, confirmation, counter-screen for AI-2 quorum sensing project, JMH597 strain, OD600 absorbance; 9 h; lacks LuxN and CqsS sensors; AID 2726, 2010; shares compounds with AI-2 QS modul; actives 1% (n = 750); growth inhibition, % at 7.5 µM;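 active means every replicate shows growth inhibition above 50%; inconclusive means at least half, but not all, replicates pass that cutoff; inactive means fewer than half of replicates pass it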
BB721 const-QS lum – luminescence inhibition in constitutive-on V. harveyi, confirmation, counter-screen for LuxS inhibitor project, strain BB721, luminescence readout; shares compounds with AI-2 QS modul; inhibition, % at 7.5 µM; Vibrio harveyi BB721 luminescence, 9 h; actives 95% (n = 750);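 active means inhibition above about 80% in every replicate, not just on average, limit read from the data; inconclusive means at least half of replicates past the limit, but not all; inactive means fewer than half of replicates past the limit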
BB721 growth rt – growth inhibition of V. harveyi BB721, confirmation, cytotoxicity control for AI-2 quorum sensing inhibitors, strain BB721, absorbance OD600 | shares compounds with AI-2 QS modul | Vibrio harveyi BB721 growth, 9 h | growth inhibition, % at 7.5 µM | actives 3% (n = 750);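 active means every replicate shows growth inhibition above 50%; inconclusive means at least half but not all replicates above 50% inhibition; inactive means under half of replicates above 50% inhibition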
JMH597 AI-2 mod – Vibrio harveyi AI-2 signaling luminescence modulation – JMH597 strain, confirmation | shares compounds with AI-2 QS modul | Vibrio harveyi JMH597 AI-2 quorum sensing luminescence, 9 h; luxN and CqsS knockout, AI-2 only | inhibition, % at 7.5 µM | actives 97% (n = 750) | AID 2736, 2010;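 active means every replicate shows more than 75% inhibition of signal versus neutral control wells; inconclusive means half to three quarters of replicates exceed 75% inhibition; inactive means fewer than half of replicates exceed 75% inhibition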
* = called active by the depositor; ? = inconclusive; . = no result given. In the library only some 2% were active in any assay of this set; here they are far more common.

SMILES | ARNT TACC3 PPI | HIF activator | AI-2 QS modul | T cruzi repl | JMH597 growth | BB721 const-QS lum | BB721 growth rt | JMH597 AI-2 mod
Cc1ccc(-n2c(C)cc(/C=N/NC(=O)c3ccncc3)c2C)cc1 | 6 | 0 | 6 | 4 | . | . | . | .
O=C(C[C@@H]1C[C@H]2c3cc(NS(=O)(=O)c4ccc(F)cc4)ccc3O[C@H]2[C@@H](CO)O1)NCc1ccccc1 | -3 | . | . | . | . | . | . | .
CO[C@@H](CN(C)Cc1cc(F)ccc1F)[C@H](C)CN(C(=O)Nc1ccc(F)cc1)[C@H](C)CO | -6 | . | . | . | . | . | . | .
CCCCCCn1c(N2CCN(c3cccc(Cl)c3)CC2)nc2c1c(=O)[nH]c(=O)n2C | -5 | 0 | 19 | 51 | . | . | . | .
Cc1ccc(CNC(=O)/C=C/c2ccc(Br)o2)cc1 | -1 | 0 | -94* | 0 | 23 | 99* | ? | 99*
CC1Oc2ccccc2C=C1/C=N/NC(=O)[C@@H](C)NC(=O)OC(C)(C)C (stereo not given in full) | 6 | . | 14 | . | . | . | . | .
C[C@H](CO)N1C[C@H](C)[C@@H](CN(C)S(=O)(=O)c2ccc(F)cc2)Oc2ccc(NC(=O)Cc3cn(C)c4ccccc34)cc2CC1=O | 1 | . | . | . | . | . | . | .
CO[C@H]1CN(C)C(=O)c2cc(NC(=O)c3ccc(F)cc3)ccc2OC[C@@H](C)N(C(C)=O)C[C@@H]1C | -9 | . | . | . | . | . | . | .
CC(=O)c1cccc(NC(=O)CSC(=O)c2ccccc2)c1 | -4 | 30* | -87* | 5 | 11 | 95* | 0 | 97*
CC(=O)N(C)Cc1ccc(C(=O)CSc2nnc(C3CC3)n2C2CC2)cc1 | 2 | . | . | . | . | . | . | .
CO[C@@H]1CN(C)C(=O)c2cc(NC(=O)NC3CCCCC3)ccc2OC[C@@H](C)N(C(C)=O)C[C@@H]1C | -4 | . | . | . | . | . | . | .
CC(=O)C(Cl)C(=O)Nc1ccccc1 (stereo not given) | -7 | . | . | . | . | . | . | .
COc1ccc(/C=C/C(=O)c2ccc(O)cc2)cc1 | . | 2 | -93* | -20 | 22 | 97* | 6 | 97*
CC(=O)N(C)C[C@H]1Oc2cc(C#CC3CCCC3)ccc2S(=O)(=O)N([C@H](C)CO)C[C@H]1C | 1 | . | . | . | . | . | . | .
Cc1ccc(S(=O)(=O)Nc2ccc(Nc3ccccc3)cc2)cc1 | 2 | -1 | -97* | 5 | 67 | 100* | 27 | 100*
Cc1occc1C(=O)NNC(=O)C1CCCCC1 | 2 | -1 | 22 | -9 | . | . | . | .
COc1cc(NC(=O)Cn2nnc(-c3ccccc3N)n2)cc(OC)c1 | 2 | 0 | -89* | 16 | 20 | 98* | 19 | 98*
C[C@@H]1CN([C@H](C)CO)C(=O)c2cccc(NC(=O)c3nc4ccccc4s3)c2O[C@H]1CN(C)C | 9 | . | . | . | . | . | . | .
Cc1cc(N2CCN(C)CC2)nc2ccc(NC(=S)NCCCN3CCc4ccccc4C3)cc12 | 20 | 1 | 25 | 49 | . | . | . | .
CCCc1cc(C(=O)Nc2ccc(F)c(Cl)c2)no1 | . | 0 | -82* | 0 | 38 | 96* | -78 | 97*
CN(C)CCCNC(=O)C[C@H]1C=C[C@@H](NC(=O)c2ccccc2F)[C@@H](CO)O1 | -8 | . | . | . | . | . | . | .
O=S(=O)(c1cccc(F)c1)N1CC[C@@H]2[C@@H](CO)Nc3ccc(-c4cccc(F)c4)cc3[C@@H]21 | 3 | . | . | . | . | . | . | .
CC(C)(C)c1ccc(OCC(=O)NN2Cc3ccccc3C2=N)cc1 | -4 | 0 | -89* | 25 | 12 | ? | -8 | 88*
